Measured values published in ChEMBL document CHEMBL4513216, “Probing the Open Global Health Chemical Diversity Library for Multistage-Active Starting Points for Next-Generation Antimalarials” (ACS Infect Dis, 2020).

Test: Toxicity liver stage against HepG2, at 10uM
Type: cell-based
Parameters: test concentration 10 uM, cell line HepG2-A16-CD81EGFP
Conditions: human, HepG2-A16-CD81EGFP cells; read-out: INHIBITION
Method in brief: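 Uninfected HepG2-A16-CD81EGFP cells, 3 × 10^3 per well, 1536-well, plated on prespotted compound at 10 μM final, parasite-free screening media added to match infected plates; puromycin 10 μM positive, DMSO 0.5% negative; run in parallel with 48 h PbLuc assay at 37 °C, 5% CO2; viability by CellTiter-Glo luminescence, normalized to controls.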

| Compound | cytotoxicity at 10 µM |
| --- | --- |
| O=C(C1CC(c2ccccc2)=NO1)N1CCc2ccccc21 (stereo unspecified) | -0.643% |
| O=C1C[C@@H]2CCN(Cc3ccccc3)C[C@@H]2CCN1c1ccccc1 | 3.16% |
| COc1ccc(CNC(=O)NCc2cc(C)oc2C)cc1 | -6% |
| Cc1noc(-c2ccc(N3CCCC(C(=O)O)C3)nc2)n1 (stereo unspecified) | -2.38% |
| CCOc1cccc(CNc2cccc(C(=O)OC)c2)c1O | 7.36% |
| Cc1ccsc1CNCCCOc1ccccn1 | -0.575% |
| Cc1cc(-c2cnc(C)nc2CN(C)C(=O)c2cc(C3CC3)on2)on1 | -20% |
| COc1cccc(CN2CCOC(c3cnccn3)C2)c1F (stereo unspecified) | 8.63% |
| Cc1ccc(S(=O)(=O)NC(=O)CCc2ccco2)cc1N(C)C | -0.845% |
| O=C(CCC1CCCCC1)NCc1nnc2ccccn12 | 3.47% |
| CS(=O)(=O)c1ccc(Cl)c(C(=O)NCCC2=CCCCC2)c1 | 8.17% |
| O=C(NCCNc1ncccn1)c1ccc(Cl)s1 | 4.6% |
| CC(NCc1cnc(N2CCOCC2)s1)c1ccc(Cl)s1 (stereo unspecified) | -9.02% |
| COc1ccc(CN2CCCN(c3cc(C(N)=O)ccn3)CC2)cc1 | 11% |
| Cc1cccc(CN(Cn2nc(C)c3c(C)onc3c2=O)C2CC2)c1 | 1.33% |
| Cc1noc(CCCC(=O)NC(C)c2nnc3n2CCCCC3)n1 (stereo unspecified) | 3.21% |
| Cc1nn(CC(O)CN2CCC(C)CC2)c(=O)c(C#N)c1C (stereo unspecified) | 5.84% |
| CC(C)C(C)NC(=O)Nc1ccc(CC(N)=O)cc1 (stereo unspecified) | -3.36% |
| CCCc1n[nH]c(C2CN(C(=O)CCCn3ccnc3)CCO2)n1 (stereo unspecified) | -5.39% |
| Cc1nc(C)n(CC2CN(CCn3cccn3)CCO2)n1 (stereo unspecified) | -0.665% |
| Cc1ccc(CNc2ccn(CCc3ccncc3)n2)s1 | 21.8% |
| N#CCCCS(=O)(=O)N1CCC(CSc2ccccc2)C1 (stereo unspecified) | 1.7% |
| Cc1cn2nc(Sc3nnnn3C)sc2n1 | 17.3% |

| Compound | cytotoxicity at 10 µM |
| --- | --- |
| CC(SCC(=O)N(C)CC(=O)NC1CC1)c1ccc(F)c(F)c1 (stereo unspecified) | -0.369% |
| CCOc1ccc(CN2C(=O)CC(C)(C(C)C)C2=O)nc1 (stereo unspecified) | -5.51% |
| CN(C)S(=O)(=O)c1ccc(CN2CCC(C(N)=O)CC2)o1 | 0.214% |
| CN(CCc1ccccn1)c1cnn(C)c(=O)c1Br | -5.03% |
| Cc1nnc(-c2cccc(C#N)c2)n1C1CCCN(C(C)C)C1=O (stereo unspecified) | -6.74% |
| Cc1cnn(CCNCC(=O)NC(c2ccccc2)c2ccccc2)c1 | -5.73% |
| O=C(NCc1cccnc1)C1=NN(c2ccccc2)C(=O)CN1 | 12.3% |
| CC(=O)N1CCN(S(=O)(=O)c2ccc(C)c(F)c2)CC1 | -9.42% |
| Cc1noc(C)c1CN1C[C@H]2CNC[C@H]2C1 | 6.62% |
| O=C(NCC1CC1)C1=NOC2(CCN(S(=O)(=O)c3ccc(F)cc3)C2)C1 (stereo unspecified) | 3.25% |
| CN(C)C[C@@H]1CN(C(=O)Cc2ccccc2)C[C@@H]1CO | -1.07% |
| COc1ccc(C(C(=O)O)N2CCC(O)(c3cccnc3)CC2)cc1F (stereo unspecified) | 50.8% |
| COc1cccc(S(=O)(=O)N2CCCCC2CCN2CCCC2=O)c1 (stereo unspecified) | 7.12% |
| Cc1ccc(C(NC(=O)CCCN2CCCCC2)C(=O)O)cc1 (stereo unspecified) | 2.87% |
| Cc1cc(C)c(Cn2cncn2)cc1CN1CC[C@H](CO)[C@@H](O)C1 | -5.42% |
| O=C(NC1CC(=O)N(C2Cc3ccccc3C2)C1)c1cc[n+]([O-])cc1 (stereo unspecified) | -1.03% |
| CCn1c(-c2ccccc2)nn(CC(=O)NCCc2ccc(C)o2)c1=O | -0.545% |
| N#Cc1cc2c(=O)n(CC(O)c3cccc(O)c3)ccc2[nH]c1=O (stereo unspecified) | 2.86% |
| CN(Cc1nncn1-c1cccc(C(F)(F)F)c1)S(C)(=O)=O | 3.01% |
| Cc1cc2n(n1)CC(CNCc1ccccc1-n1cccn1)CN2 (stereo unspecified) | -11.5% |
| CN1CCCc2cc(CNC(=O)c3cccnc3O)ccc21 | -1.68% |
| Cc1nnc(NC(=O)NCc2cccnc2N(C)C)s1 | -10.3% |
| CC(C)OC(=O)N1C[C@@H]2CC[C@H]1CN(Cc1cccnc1)C2 | 0.189% |
